Bioassay records (PubChem)
Hits are enriched below; roughly 1.8% of the tested compounds scored in any of these assays.
CAL PDZ FP-1 – blocks peptide binding to the human CAL PDZ domain; Q9HD26; purified CAL PDZ, TMR-peptide fluorescence polarization, 1 h; inhibition, % at 24.9 µM; actives 0.92% (n = 300,000); AID 602252;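 active = mean inhibition of at least 30% with at least half of replicates also reaching 30%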;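 also: 0% = DMSO neutral control and 100% = excess unlabeled competitor peptide PRC23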
DDE Tn7 FP inh – inhibitors of Tn7 peptide binding to human fibrin DD(E); P02675; FP displacement of FITC-Tn7 peptide from fibrin DD(E); 0% = median of compound wells per plate; inhibition, % at 8.3 µM; actives 0.13% (n = 370,000); AID 720508;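 active = inhibition above the mean of compounds falling within the control limits plus 3 SD of them, cut at about 14% in these data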;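 also: 0% = plate median of compound wells and 100% = 10 µM Aha-Tn7 peptide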
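Measure: % inhibition scaled between sample-field median and high-control FP; Test system: human fibrin DD(E); Quantity: 2 µM final DD(E) protein; Doses: one dose, 8.3 µM nominal; Schedule: compound with protein 10 min, then 3 h after probe, room temperature; Detection: fluorescence polarization; Medium: Tris buffer with calcium and detergent, pH 7.8.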
ARNT-TACC3 inh – ARNT/TACC3 interaction disruption. AlphaScreen His-ARNT PAS-B/GST-TACC3 binding, luminescence; TACC3 fragment carries E629A point mutation. AID 623870. inhibition, % at 9.99 µM. actives 0.66% (n = 390,000);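 active = mean inhibition of replicates at least 50% and at least half of replicates each reaching 50%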;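 also: 0% = complete ARNT plus TACC3 wells and 100% = ARNT alone without TACC3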
GRK2 inh – inhibitors of human GRK2 displacing RNA aptamer. bead flow cytometry, FAM-aptamer displacement from GRK2. inhibition of aptamer binding, % at 10 µM. actives 0.59% (n = 330,000);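 active = inhibition of aptamer binding above 40%, roughly 3 SD of noise, on plates passing a quality check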;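 also: median bead fluorescence of bound FAM aptamer so fluorescent compounds give negative values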
Target sequence (P25098 whole entry, looked up): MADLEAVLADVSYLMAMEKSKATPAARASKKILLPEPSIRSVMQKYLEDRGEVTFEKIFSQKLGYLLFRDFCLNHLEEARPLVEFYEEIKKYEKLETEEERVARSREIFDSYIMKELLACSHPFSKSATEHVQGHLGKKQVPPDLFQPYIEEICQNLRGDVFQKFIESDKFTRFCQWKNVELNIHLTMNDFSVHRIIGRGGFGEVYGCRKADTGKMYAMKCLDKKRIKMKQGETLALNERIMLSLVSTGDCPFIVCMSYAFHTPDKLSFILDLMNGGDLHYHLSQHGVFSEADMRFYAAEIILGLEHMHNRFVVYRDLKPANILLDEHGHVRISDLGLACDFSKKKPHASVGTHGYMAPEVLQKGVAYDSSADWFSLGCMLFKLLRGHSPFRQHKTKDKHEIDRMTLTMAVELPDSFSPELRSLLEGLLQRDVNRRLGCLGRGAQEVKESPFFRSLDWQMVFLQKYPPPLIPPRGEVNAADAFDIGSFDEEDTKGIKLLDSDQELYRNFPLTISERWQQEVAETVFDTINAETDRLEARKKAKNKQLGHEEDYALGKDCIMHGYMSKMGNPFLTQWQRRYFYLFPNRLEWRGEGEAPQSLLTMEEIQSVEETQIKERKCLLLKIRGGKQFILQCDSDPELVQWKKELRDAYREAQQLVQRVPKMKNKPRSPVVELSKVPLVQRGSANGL
CAL PDZ FP-2 – blocks peptide binding to human CAL PDZ domain. purified CAL PDZ, TMR-peptide fluorescence polarization, 1 h. inhibition, % at 20 µM. actives 0.02% (n = 330,000). AID 504414. Q9HD26;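 active = highest replicate inhibition of at least 40%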;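 also: plate controls were DMSO neutral control wells for no effect and unlabeled competitor peptide control wells for full effect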
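Test system: purified CerCALP PDZ construct; Compound dosing: one concentration, 20 µM compound; Also added: TMR-labelled reporter peptide T*-PRC34 bound in PDZ groove; Read-out: inhibition from polarization loss; Controls: unlabelled peptide and DMSO controls; Signal: FP readout, S and P plane fluorescence; Incubation: 1 h at RT.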
DDE Tn6 FP inh – disrupts Tn6 cyclic peptide binding to fibrin D-Dimer-E complex | actives 0.21% (n = 370,000) | Fibrin DD(E) TRITC-Tn6 fluorescence polarization displacement | inhibition, % at 8.3 µM;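 active = inhibition above a per-campaign cutoff: mean of compounds within control limits plus 3 SD, cut at about 15% in these data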;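 also: 0% = median of all compound wells on the plate and 100% = blocking peptide control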
* = called active by the depositor; . = no result shown; + = active, no number.

SMILES | CAL PDZ FP-1 | DDE Tn7 FP inh | ARNT-TACC3 inh | GRK2 inh | CAL PDZ FP-2 | DDE Tn6 FP inh
O=C(Nc1ccc2nc(-c3ccco3)c(-c3ccco3)nc2c1)N1CCCCCC1 | . | . | . | 52* | . | .
CCC(C)NC(=O)CC(c1ccccc1)c1cc(C)ccc1O (stereo not given) | 34* | -2 | 0 | 1 | -1 | -4
Clc1ccc(-c2ccc(CNCc3ccccn3)o2)cc1 | 2 | 6 | 73* | 0 | -2 | -3
CCOC(=O)N(C)C[C@@H]1OCc2ccccc2-c2c(n(C)c3ccccc23)C(=O)N([C@@H](C)CO)C[C@H]1C | . | . | 3 | . | . | .
O=C1C2C3C=CC(O3)C2C(=O)N1N=Cc1cccc2ccccc12 (stereo not given) | 112* | 0 | 1 | . | 0 | 5
O=C1c2ccsc2SCCN1Cc1ccc(F)cc1 | 39* | -1 | 9 | 0 | . | 5
COc1ccc(NC(=O)Nc2ccc3c(c2)C(=O)N([C@H](C)CO)C[C@@H](C)[C@@H](CN(C)Cc2ccccc2)OCCCC[C@H](C)O3)cc1 | . | . | -3 | . | . | .
O=C(CNC(=O)C1COc2ccccc2O1)N/N=C/c1ccc(O)cc1O (stereo not given) | -5 | -1 | 94* | 4 | -2 | 8
Brc1ccc(CNCC2CCCO2)cc1 (stereo not given) | -2 | -4 | -9 | 0 | 0 | -5
CC(c1ccccn1)C(C)(O)C(C)c1ccccn1 (stereo not given) | 7 | 11 | -3 | . | -1 | -6
CCCCC(=O)NC(=S)NNC(=O)c1ccc(OC)cc1 | 3 | -5 | 54* | 3 | 1 | 5
CCOC(=O)C1=C(C)N=c2s/c(=C/c3ccco3)c(=O)n2C1c1cccc(OC)c1 (stereo not given) | . | . | . | 1 | . | .
O=C(NC1CCCC1)c1ncn[nH]1 | 0 | -6 | 22* | 0 | -1 | -7
CCOC(=O)CC(=O)Nc1ncnc2c1C(c1ccccc1)c1c(ccc3ccccc13)O2 (stereo not given) | 1 | 6 | 1 | 3 | 7 | -4
O=C(Cn1nc(C(=O)O)c2ccccc2c1=O)Nc1cc(Cl)ccc1-n1cncn1 | 7 | 5 | -9 | 0 | -3 | 4
Cc1ccc(NC(=S)N(CCCN2CCCC2)Cc2cccn2Cc2ccc(Cl)cc2)cc1C | 79* | -3 | 1 | 0 | -2 | 4
Cc1ccccc1-c1cnc2c(c1)C(=O)N([C@@H](C)CO)C[C@H](C)[C@@H](CN(C)Cc1ccncc1)O2 | . | . | 0 | . | . | .
COc1ccc(CNC(=O)C(c2ccco2)N(C(=O)CNS(=O)(=O)c2ccccc2)c2ccccc2C)cc1 (stereo not given) | 92* | -9 | 0 | 3 | -1 | 1
CCCCn1c(N)c(N(CCC(C)C)C(=O)CSc2nncn2-c2ccccc2)c(=O)[nH]c1=O | 48* | 2 | . | 0 | -1 | 3
COc1cc(S(=O)(=O)Nc2ccc(C(=O)NCC(=O)O)cc2)ccc1NC(C)=O | 68* | 2 | -1 | 1 | 12 | -1
S=c1[nH]nc(-c2ccccn2)n1/N=C/c1cccs1 | . | -2 | 59* | 0 | -1 | 6
CC(C)[C@H](NC(=O)OC(C)(C)C)C(=O)N/N=C/c1ccc2nccnc2c1 | 70* | 0 | -2 | 0 | -1 | -1
CCCNC(=O)C[C@H]1CC[C@@H]2[C@H](COC[C@H](O)CN2C(=O)Nc2ccc(Cl)c(Cl)c2)O1 | . | . | 1 | . | . | .
COc1ccc(CCNC(=O)CN2C(=O)NC3(CCOc4ccccc43)C2=O)cc1 (stereo not given) | 0 | -1 | -1 | . | -1 | -2
Cc1ccc(S(=O)(=O)N2CCOCC2)cc1NC(=O)COC(=O)C1(C)CC1(Cl)Cl (stereo not given) | -1 | 1 | 0 | 0 | 0 | -3
SMILES | CAL PDZ FP-1 | DDE Tn7 FP inh | ARNT-TACC3 inh | GRK2 inh | CAL PDZ FP-2 | DDE Tn6 FP inh
CCOC(=O)C1CCN(c2c(NCCN(CC)c3ccccc3)c(=O)c2=O)CC1 | 54* | 3 | 4 | 3 | 0 | 0
CCC(C)(C(=O)NC1CCCC1)N(C(=O)CC1NC(=O)NC1=O)c1c(C)n(C)n(-c2ccccc2)c1=O (stereo not given) | . | 0 | -3 | 3 | 0 | -10
COc1cc(SC)ccc1C(=O)Nc1ccncc1 | 31* | 1 | -6 | 0 | -2 | -6
Cc1ccc(NC2C(=O)NC(=O)NC2=O)cc1 | -4 | 8 | 41* | . | -1 | -9
COC(=O)c1ccccc1NC(=O)C1CCN(C(=O)c2cc(OC)cc(OC)c2)CC1 | 115* | 1 | 2 | 0 | -1 | -6
Cc1nonc1C(=O)N/N=C/c1ccc(O)cc1O | -4 | 6 | 66* | 0 | -2 | 4
CC(=NNc1nc2ccccc2s1)c1ccncn1 | -3 | 11 | 70* | . | 1 | 3
CCOC(=O)C1CCN(Cc2ccc(O)c3ncccc23)CC1 | 0 | -4 | 69* | 4 | 0 | 4
O=C1NCC2=C1C(c1ccccc1)Nc1ccccc1N2 (stereo not given) | -7 | 7 | + | 0 | -6 | -5
Cc1ccc(C)c(CNS(=O)(=O)c2c(C(=O)N3CCCC3)c(C)n(C)c2C)c1 | 2 | -7 | 11 | 5 | -3 | -4
O=C(O)CCN(Cc1ccccc1)S(=O)(=O)c1ccccc1Cl | 52* | -5 | -11 | . | -2 | -6
CC(C)NC(=O)Nc1ccc2c(c1)CC(=O)N([C@H](C)CO)C[C@@H](C)[C@@H](CN(C)C(=O)NC1CCCCC1)O2 | . | . | -3 | . | . | .
CN(C)CC(=O)c1c(N)n(Cc2ccccc2)c(=O)n(C)c1=O | 82* | 3 | -4 | 6 | -2 | -6
CCOc1cc(/C=C2\SC(=S)N(N3CCOCC3)C2=O)ccc1O | 1 | -6 | -3 | 3 | -2 | -5
COc1ccc(N2C(=O)CCC(C(=O)N3CCCCC3)C2c2ccc(F)cc2)cc1 (stereo not given) | 59* | . | -4 | 2 | -1 | .
COc1ccc(S(=O)(=O)N(C)C[C@@H]2Oc3ccc(NC(=O)Cc4cn(C)c5ccccc45)cc3CC(=O)N([C@@H](C)CO)C[C@H]2C)cc1 | . | . | 1 | . | . | .
Oc1ccc(N=C/C=C/c2ccc(Br)cc2)cc1-c1nc2ccccc2s1 | . | . | . | 41* | . | .
CC(C)(C)c1cc(C(=O)NNc2cccc(Cl)c2)n(Cc2ccccc2)n1 | 66* | 4 | 5 | 0 | -1 | -7
O=C(COC(=O)c1cc(-c2cccs2)nc2ccccc12)NC1CCS(=O)(=O)C1 (stereo not given) | -8 | 4 | 49* | 0 | 0 | 0
